By IC50 is commonly meant the point on the concentration scale where inhibition reaches its midpoint. High values mean lower potency, low ones higher potency. A word on the Ki: it is the dissociation constant of the complex between target and ligand, obtained from inhibition or displacement. Low readings indicate tighter binding, high ones weaker binding.

In experiment [1] the target is T1, Tyrosine-protein phosphatase non-receptor type 1 (Homo sapiens, UniProt P18031).
T1 sequence (P18031 whole entry): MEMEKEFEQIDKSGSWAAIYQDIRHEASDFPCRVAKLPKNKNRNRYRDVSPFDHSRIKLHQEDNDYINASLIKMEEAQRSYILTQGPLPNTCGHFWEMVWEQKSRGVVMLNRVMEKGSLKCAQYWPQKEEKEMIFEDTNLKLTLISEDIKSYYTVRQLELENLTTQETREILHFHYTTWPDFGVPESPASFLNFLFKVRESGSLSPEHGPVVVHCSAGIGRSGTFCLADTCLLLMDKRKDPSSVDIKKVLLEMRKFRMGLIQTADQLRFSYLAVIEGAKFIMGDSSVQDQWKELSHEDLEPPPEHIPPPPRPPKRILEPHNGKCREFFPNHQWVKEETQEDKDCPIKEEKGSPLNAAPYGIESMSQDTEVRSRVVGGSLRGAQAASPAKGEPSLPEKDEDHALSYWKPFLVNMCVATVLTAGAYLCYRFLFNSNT
Kind of experiment: Inhibition of PTP1B after 10 mins.

The target in experiment [2] is T2, Tyrosine-protein phosphatase non-receptor type 2 (Homo sapiens, UniProt P17706).
T2 sequence (P17706 whole entry): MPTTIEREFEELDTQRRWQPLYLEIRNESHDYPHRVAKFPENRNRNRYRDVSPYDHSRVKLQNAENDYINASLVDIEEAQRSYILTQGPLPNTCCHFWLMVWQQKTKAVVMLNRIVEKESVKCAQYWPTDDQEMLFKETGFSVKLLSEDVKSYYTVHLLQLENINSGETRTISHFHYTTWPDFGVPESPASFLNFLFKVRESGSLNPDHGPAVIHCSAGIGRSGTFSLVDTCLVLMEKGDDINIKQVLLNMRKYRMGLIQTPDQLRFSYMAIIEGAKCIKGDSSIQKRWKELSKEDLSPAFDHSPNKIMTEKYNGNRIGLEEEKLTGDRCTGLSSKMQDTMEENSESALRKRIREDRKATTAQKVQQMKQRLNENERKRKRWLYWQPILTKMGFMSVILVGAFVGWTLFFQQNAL
Kind of experiment: Inhibition of TC-PTP after 10 mins. A digest of the protocol:
(§1)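 Enzymes were preincubated 10 min with inhibitor in DMSO, then pNPP was added to start the reaction. Final mix: 2 mM pNPP, 50 mM Hepes, 5 mM EDTA, pH 7, plus 10% enzyme dilution buffer (Hepes, EDTA, 1 mM DTT, BSA). Enzyme levels were native PTP1B 40 nM, SHP-1cat 5 µg/mL, LAR-D1 and TC-PTP 33 U/mL, YOP 50 U/mL and YPTP-1 15 nM. IC50 came from an inhibitor concentration range, as means ± SD of 2–3 experiments.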

Experiment [3] addresses Tyrosine-protein phosphatase non-receptor type 6 (Homo sapiens, UniProt P29350). Kind of experiment: Inhibition of SHP-1 catalytic domain after 10 mins. The essentials:
as §1

Experiment [4] is described as follows: Inhibition of LAR-D1 after 10 mins. On the set-up: species or system Homo sapiens. The essentials: as §1
Experiment [5] in a line: Inhibition of YOP after 10 mins. A digest of the protocol: as §1
Experiment [6] deals with T3, Tyrosine-protein phosphatase 1 (Saccharomyces cerevisiae S288c, UniProt P25044).
T3 sequence (P25044 whole entry): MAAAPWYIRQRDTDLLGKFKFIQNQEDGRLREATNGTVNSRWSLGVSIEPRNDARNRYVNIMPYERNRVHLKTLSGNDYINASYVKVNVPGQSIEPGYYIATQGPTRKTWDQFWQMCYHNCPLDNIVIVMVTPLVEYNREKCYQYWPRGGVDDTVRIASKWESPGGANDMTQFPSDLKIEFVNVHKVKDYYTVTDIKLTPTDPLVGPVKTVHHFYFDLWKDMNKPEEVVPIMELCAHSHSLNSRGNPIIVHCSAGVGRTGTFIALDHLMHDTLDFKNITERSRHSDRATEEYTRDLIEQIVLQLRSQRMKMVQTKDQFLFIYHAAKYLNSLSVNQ
Nature of the experiment: Inhibition of yeast PTP1 after 10 mins. A digest of the protocol:
as §1

The species named for the next experiment is Homo sapiens. Kind of experiment: Selectivity for PTP1B over TC-PTP.
Another experiment is filed under the species Mus musculus. Kind of experiment: Antihyperglycemic activity in high fat diet induced C57BL/6JCr Slc mouse assessed as reduction in blood glucose level relative to control. Type of experiment: functional, organism-based. A digest of the protocol: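 Male C57BL/6J Cr Slc mice, 5 wk old and acclimatized 1 wk, were fed high-fat diet for 8 wk. They were then split into two groups of 7 and fed HFD or HFD plus drug for 4 wk; a lean LFD group served as control. After a 6 h fast, mice received glucose 1 g/kg ip. Tail-blood glucose was read at baseline and at 20, 40, 60, 90 and 120 min.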

Molecules are shown by their SMILES. Calls of active or inactive are those of the source. The rule behind the calls is not given here. Where only a bound is given, the exact number is not on record here.

Chain of Tyrosine-protein phosphatase non-receptor type 6 (P29350 whole entry, the tested form may be a part): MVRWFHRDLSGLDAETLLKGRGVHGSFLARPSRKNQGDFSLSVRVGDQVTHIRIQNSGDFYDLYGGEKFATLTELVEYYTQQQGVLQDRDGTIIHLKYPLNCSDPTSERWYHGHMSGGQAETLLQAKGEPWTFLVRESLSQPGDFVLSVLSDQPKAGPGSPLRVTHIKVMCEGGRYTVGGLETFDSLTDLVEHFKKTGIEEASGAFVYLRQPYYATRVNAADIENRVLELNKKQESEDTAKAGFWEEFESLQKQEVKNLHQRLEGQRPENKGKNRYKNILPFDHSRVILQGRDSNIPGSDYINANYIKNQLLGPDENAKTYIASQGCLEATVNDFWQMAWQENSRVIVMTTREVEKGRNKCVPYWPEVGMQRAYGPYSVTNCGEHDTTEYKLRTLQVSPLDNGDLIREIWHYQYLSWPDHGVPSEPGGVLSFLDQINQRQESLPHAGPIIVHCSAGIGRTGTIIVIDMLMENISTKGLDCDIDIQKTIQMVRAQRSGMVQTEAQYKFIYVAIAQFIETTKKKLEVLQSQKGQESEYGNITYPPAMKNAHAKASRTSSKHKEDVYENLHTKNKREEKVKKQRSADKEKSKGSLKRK

`O=C(O)COc1c(O)cc(-c2ccccc2)cc1O` had a half-maximal inhibitory concentration (IC50) in experiment [1] greater than 1000 µM.

`O=C(O)COc1c(O)cc(Br)cc1OCc1ccccc1` displayed an IC50 in experiment [1] of 300 µM.

`O=C(O)COc1c(O)cc(-c2cc(C(F)(F)F)cc(C(F)(F)F)c2)cc1OCc1ccc(C(F)(F)F)cc1`: the IC50 in experiment [1] was 2 µM; in experiment [2] it was 22 µM; in experiment [3] it was 4 µM; in experiment [4] it was 116 µM; in experiment [5], 6 µM; in experiment [6], 9 µM. Moreover, the Ki worked out at 1.1 µM in experiment [1] and 8.2 µM in experiment [2]. The Selectivity ratio in the experiment listed under Homo sapiens amounted to 7. Moreover, the outcome in the experiment filed under Mus musculus was Active.

Compound `O=C(O)COc1c(O)cc(-c2ccccc2)cc1OCc1ccccc1` came in with an IC50 in experiment [1] of 93 µM.

Consider `O=C(O)COc1c(O)cc(-c2ccccc2)cc1OCc1ccc(C(F)(F)F)cc1`, for which the IC50 in experiment [1] amounted to 17 µM.

On to `O=C(O)COc1c(O)cc(Br)cc1OCc1ccc(C(F)(F)F)cc1`, for which inhibition in experiment [1] was half-maximal at 73 µM (IC50).

Take `O=C(O)COc1c(O)cc(-c2cccc(C(F)(F)F)c2)cc1OCc1ccccc1`: the IC50 is 2.2 µM in experiment [1]; 120 µM in experiment [2]; 38 µM in experiment [3]; greater than 200 µM in experiment [4]; 33 µM in experiment [5]; 52 µM in experiment [6]. Further, the Selectivity ratio in the experiment listed under Homo sapiens was 5.

As for `O=C(O)COc1c(O)cc(-c2ccc(C(F)(F)F)cc2)cc1OCc1ccccc1`, the IC50 in experiment [1] is 13 µM; in experiment [2], 96 µM; in experiment [3] it was 25 µM; in experiment [4], greater than 200 µM; in experiment [5], 34 µM; in experiment [6] it was 17 µM. In addition, the Selectivity ratio in the experiment filed under Homo sapiens amounted to 5.

Consider `COc1cc(COc2cc(-c3ccccc3)cc(O)c2OCC(=O)O)cc(OC)c1`, for which the IC50 in experiment [1] worked out at 40 µM.

With `O=C(O)COc1c(O)cc(-c2cc(C(F)(F)F)cc(C(F)(F)F)c2)cc1OCc1ccccc1`, the IC50 in experiment [1] was 5.7 µM; in experiment [2], 37 µM; in experiment [3], 9 µM; in experiment [4] it was greater than 200 µM; in experiment [5] it was 15 µM; in experiment [6] it was 20 µM. For the same compound, the Selectivity ratio in the experiment listed under Homo sapiens came out at 5.

`O=C(O)COc1c(O)cccc1OCc1ccccc1` yielded an IC50 in experiment [1] greater than 1000 µM.

Take `O=C(O)COc1c(O)cc(-c2ccc(C(F)(F)F)cc2)cc1OCc1ccc(C(F)(F)F)cc1`: the IC50 in experiment [1] was 5.4 µM; in experiment [2] it was 44 µM; in experiment [3] it was 12 µM; in experiment [4], greater than 200 µM; in experiment [5], 13 µM; in experiment [6], 23 µM. Also, in the experiment listed under Homo sapiens, the Selectivity ratio was 5.

Take `O=C(O)COc1c(O)cc(-c2cccc(C(F)(F)F)c2)cc1OCc1ccc(C(F)(F)F)cc1`: the IC50 is 5 µM in experiment [1]; 65 µM in experiment [2]; 13 µM in experiment [3]; greater than 200 µM in experiment [4]; 21 µM in experiment [5]; 17 µM in experiment [6]. Also, the Selectivity ratio in the experiment filed under Homo sapiens came out at 5.

Take `O=C(O)COc1c(O)cccc1OCc1ccc(C(F)(F)F)cc1`: the IC50 in experiment [1] was greater than 1000 µM.

For the origin of these results see ChEMBL document CHEMBL1137434, “2-O-carboxymethylpyrogallol derivatives as PTP1B inhibitors with antihyperglycemic activity” (Bioorg Med Chem Lett, 2007).
